According to ChEMBL document CHEMBL4004835, “Discovery of Novel Disruptor of Silencing Telomeric 1-Like (DOT1L) Inhibitors using a Target-Specific Scoring Function for the (S)-Adenosyl-l-methionine (SAM)-Dependent Methyltransferase Family” (J Med Chem, 2017):

Assays:
MV4-11 [1] = test: Induction of cell cycle arrest in human MV4-11 cells assessed as accumulation at S phase at 50 uM after 48 hrs by propidium iodide/RNase-staining based flow cytometric analysis (reference value: 24.40 %); format: functional
Method in brief: (§1)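 MV4-11 cells (2 × 10^6) seeded in 12-well dishes, treated with different concentrations for 48 h, processed with a PI/RNase staining kit and analysed for cell-cycle distribution by FACSCalibur flow cytometry.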

MV4-11 [2] = test: Induction of apoptosis in human MV4-11 cells assessed as early apoptotic cells at 25 uM after 72 hrs by annexin V/FITC and propidium iodide staining-based flow cytometric analysis (reference value: 5.66 %); format: functional
MV4-11 [3] = test: Induction of apoptosis in human MV4-11 cells assessed as necrotic cells at 12.5 uM after 72 hrs by annexin V/FITC and propidium iodide staining-based flow cytometric analysis (reference value: 0.04 %); format: functional
MV4-11 [4] = test: Induction of apoptosis in human MV4-11 cells assessed as early apoptotic cells at 50 uM after 72 hrs by annexin V/FITC and propidium iodide staining-based flow cytometric analysis (reference value: 5.66 %); format: functional
[5] = biological target: T1, Histone-lysine N-methyltransferase, H3 lysine-79 specific (Homo sapiens, UniProt Q8TEK3); test: Inhibition of N-terminal 6His-tagged human DOT1L (1 to 416 residues) expressed in Escherichia coli BL21(DE3) at 50 uM preincubated for 15 mins followed by [3H]-SAM addition measured after 120 mins by radioactive methylation assay
Method in brief: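 DOT1L and compound preincubated 15 min at room temperature; oligonucleosome and 3H-SAM added; reaction 120 min at room temperature, stopped with cold SAM; transferred to 0.5% PEI-pretreated filter plate, washed 3× with water, read by liquid scintillation counting.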
Target sequence in this assay (Q8TEK3 whole entry, looked up, the tested form may be a part): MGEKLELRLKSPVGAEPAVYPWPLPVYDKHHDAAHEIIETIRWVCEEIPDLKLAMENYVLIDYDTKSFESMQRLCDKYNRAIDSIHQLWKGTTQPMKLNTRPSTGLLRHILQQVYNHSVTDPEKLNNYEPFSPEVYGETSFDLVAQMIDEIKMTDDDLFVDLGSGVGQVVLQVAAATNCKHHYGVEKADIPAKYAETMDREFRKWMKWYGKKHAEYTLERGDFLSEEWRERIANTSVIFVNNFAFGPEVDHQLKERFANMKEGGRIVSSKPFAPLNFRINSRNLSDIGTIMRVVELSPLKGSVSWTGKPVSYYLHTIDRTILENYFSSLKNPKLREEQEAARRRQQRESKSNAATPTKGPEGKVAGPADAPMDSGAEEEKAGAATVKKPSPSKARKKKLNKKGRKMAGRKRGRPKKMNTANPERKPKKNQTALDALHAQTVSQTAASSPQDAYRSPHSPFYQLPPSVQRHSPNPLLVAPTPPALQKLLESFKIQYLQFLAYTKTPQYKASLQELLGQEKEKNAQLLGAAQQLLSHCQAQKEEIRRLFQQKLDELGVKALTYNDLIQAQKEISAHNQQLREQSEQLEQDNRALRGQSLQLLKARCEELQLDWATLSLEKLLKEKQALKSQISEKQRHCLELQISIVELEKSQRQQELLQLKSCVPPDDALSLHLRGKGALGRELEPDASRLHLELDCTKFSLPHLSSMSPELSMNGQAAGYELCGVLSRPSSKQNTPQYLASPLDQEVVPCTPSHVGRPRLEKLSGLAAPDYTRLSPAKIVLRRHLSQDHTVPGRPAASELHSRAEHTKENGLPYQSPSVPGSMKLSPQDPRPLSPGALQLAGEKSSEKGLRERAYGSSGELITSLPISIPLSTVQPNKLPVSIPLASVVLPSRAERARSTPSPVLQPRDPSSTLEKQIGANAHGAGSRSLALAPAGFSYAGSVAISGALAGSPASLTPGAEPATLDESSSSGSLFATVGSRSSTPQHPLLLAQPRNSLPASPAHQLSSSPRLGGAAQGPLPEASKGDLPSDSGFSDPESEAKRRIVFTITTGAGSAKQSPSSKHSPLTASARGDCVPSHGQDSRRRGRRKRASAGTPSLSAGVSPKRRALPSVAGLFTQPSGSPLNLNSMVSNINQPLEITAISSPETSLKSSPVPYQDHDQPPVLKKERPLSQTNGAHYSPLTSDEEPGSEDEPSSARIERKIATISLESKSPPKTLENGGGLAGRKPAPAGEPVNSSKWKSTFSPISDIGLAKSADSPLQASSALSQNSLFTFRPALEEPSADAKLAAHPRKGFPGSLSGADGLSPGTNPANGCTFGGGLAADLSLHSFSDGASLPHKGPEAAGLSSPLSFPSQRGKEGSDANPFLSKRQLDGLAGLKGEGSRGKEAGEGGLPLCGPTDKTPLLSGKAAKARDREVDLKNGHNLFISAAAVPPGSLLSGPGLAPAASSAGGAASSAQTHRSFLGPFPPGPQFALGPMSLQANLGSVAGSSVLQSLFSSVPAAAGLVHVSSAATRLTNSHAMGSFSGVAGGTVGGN

K562 = test: Cytotoxicity against human K562 cells assessed as reduction in cell viability after 72 hrs by alamar blue assay; format: functional, cell-based; conditions: K562, 72 h
Method in brief: (§2)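 Cells cultured in RPMI 1640 with 10% FBS and 1% penicillin/streptomycin, treated with a range of concentrations or equal DMSO, 37 °C, 5% CO2, 72 h. Viability read by alamar blue (ex 544/em 590 nm); percent proliferation and IC50 curve fitted.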

MV4-11 [6] = test: Induction of apoptosis in human MV4-11 cells assessed as necrotic cells at 6.25 uM after 72 hrs by annexin V/FITC and propidium iodide staining-based flow cytometric analysis (reference value: 0.04 %); format: functional
MV4-11 [7] = test: Induction of cell cycle arrest in human MV4-11 cells assessed as accumulation at S phase at 6.25 uM after 48 hrs by propidium iodide/RNase-staining based flow cytometric analysis (reference value: 24.40 %); format: functional; method in brief: as §1
MV4-11 [8] = test: Induction of apoptosis in human MV4-11 cells assessed as late apoptotic cells at 50 uM after 72 hrs by annexin V/FITC and propidium iodide staining-based flow cytometric analysis (reference value: 4.02 %); format: functional
MV4-11 [9] = test: Induction of apoptosis in human MV4-11 cells assessed as early apoptotic cells at 12.5 uM after 72 hrs by annexin V/FITC and propidium iodide staining-based flow cytometric analysis (reference value: 5.66 %); format: functional
Kasumi 1 = test: Cytotoxicity against human Kasumi-1 cells assessed as reduction in cell viability after 72 hrs by alamar blue assay; format: functional, cell-based; conditions: Kasumi 1, 72 h; method in brief: as §2
[10] = biological target: T1, Histone-lysine N-methyltransferase, H3 lysine-79 specific; test: Binding affinity to human N-terminal 6His-tagged DOT1L (1 to 416 residues) expressed in Escherichia coli BL21(DE3) after 150 secs by SPR-based binding assay
Target sequence in this assay (Q8TEK3 whole entry, the tested form may be a part): as the sequence (Q8TEK3 whole entry, looked up, the tested form may be a part) above

MV4-11 [11] = test: Induction of apoptosis in human MV4-11 cells assessed as late apoptotic cells at 25 uM after 72 hrs by annexin V/FITC and propidium iodide staining-based flow cytometric analysis (reference value: 4.02 %); format: functional
MV4-11 [12] = test: Induction of cell cycle arrest in human MV4-11 cells assessed as accumulation at G1 phase at 12.5 uM after 48 hrs by propidium iodide/RNase-staining based flow cytometric analysis (reference value: 68.16 %); format: functional; method in brief: as §1
MV4-11 [13] = test: Induction of apoptosis in human MV4-11 cells assessed as late apoptotic cells at 6.25 uM after 72 hrs by annexin V/FITC and propidium iodide staining-based flow cytometric analysis (reference value: 4.02 %); format: functional
MV4-11 [14] = test: Induction of cell cycle arrest in human MV4-11 cells assessed as accumulation at G2 phase at 12.5 uM after 48 hrs by propidium iodide/RNase-staining based flow cytometric analysis (reference value: 7.44 %); format: functional; method in brief: as §1
MV4-11 [15] = test: Induction of cell cycle arrest in human MV4-11 cells assessed as accumulation at G1 phase at 25 uM after 48 hrs by propidium iodide/RNase-staining based flow cytometric analysis (reference value: 68.16 %); format: functional; method in brief: as §1
[16] = biological target: T1, Histone-lysine N-methyltransferase, H3 lysine-79 specific; test: Inhibition of N-terminal 6His-tagged human DOT1L (1 to 416 residues) expressed in Escherichia coli BL21(DE3) at 50 uM using histone H3 as substrate preincubated for 15 mins followed by SAM addition measured after 60 mins by AlphaLISA assay
Method in brief: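 DOT1L (80 nM final) preincubated with compound 15 min at 25 °C; SAM 1 mM and oligonucleosomes 0.25 ng/μL added in 50 mM Tris-HCl pH 8.0, 150 mM NaCl, 3 mM MgCl2, 0.1% BSA, 60 min at 25 °C; stopped with high-salt buffer; H3K79me2 detected with anti-H3 acceptor beads, biotinylated antibody, then streptavidin donor beads.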
Target sequence in this assay (Q8TEK3 whole entry, looked up, the tested form may be a part): as above

HL-60 = test: Cytotoxicity against human HL60 cells assessed as reduction in cell viability after 72 hrs by alamar blue assay; format: functional, cell-based; conditions: HL-60, 72 h; method in brief: as §2

inhibition [5]: 68%
Kd [10]: 17.3 µM
inhibition [16]: > 40%
Structure (SMILES): Fc1cccc(-c2nn3c(Cn4nnc5ccccc54)nnc3s2)c1
Activity (MV4-11 [1]): 17.76%
Activity (MV4-11 [2]): 58.2%
Activity (MV4-11 [3]): 3.8%
Activity (MV4-11 [4]): 55.2%
IC50 (K562): > 200 µM
Activity (MV4-11 [6]): 1.37%
Activity (MV4-11 [7]): 26.56%
Activity (MV4-11 [8]): 40.8%
Activity (MV4-11 [9]): 50.1%
IC50 (Kasumi 1): > 200 µM
Activity (MV4-11 [11]): 33.5%
Activity (MV4-11 [12]): 70.27%
Activity (MV4-11 [13]): 25%
Activity (MV4-11 [14]): 4.35%
Activity (MV4-11 [15]): 83.18%
IC50 (HL-60): > 200 µM
